Data from ChEMBL document CHEMBL4014310, “Selective IKur Inhibitors for the Potential Treatment of Atrial Fibrillation: Optimization of the Phenyl Quinazoline Series Leading to Clinical Candidate 5-[5-Phenyl-4-(pyridin-2-ylmethylamino)quinazolin-2-yl]pyridine-3-sulfonamide” (J Med Chem, 2017).

Columns and labels:
[1] = biological target: T1, Potassium voltage-gated channel subfamily A member 5 (Homo sapiens, UniProt P22460); settings: at 0.3 µM
[2] = biological target: T2, Voltage-gated inwardly rectifying potassium channel KCNH2 (Homo sapiens, UniProt Q12809); assay: Inhibition of human ERG expressed in HEK293 cells by patch clamp method; format: cell-based
T2 sequence (Q12809 whole entry, the tested form may be a part): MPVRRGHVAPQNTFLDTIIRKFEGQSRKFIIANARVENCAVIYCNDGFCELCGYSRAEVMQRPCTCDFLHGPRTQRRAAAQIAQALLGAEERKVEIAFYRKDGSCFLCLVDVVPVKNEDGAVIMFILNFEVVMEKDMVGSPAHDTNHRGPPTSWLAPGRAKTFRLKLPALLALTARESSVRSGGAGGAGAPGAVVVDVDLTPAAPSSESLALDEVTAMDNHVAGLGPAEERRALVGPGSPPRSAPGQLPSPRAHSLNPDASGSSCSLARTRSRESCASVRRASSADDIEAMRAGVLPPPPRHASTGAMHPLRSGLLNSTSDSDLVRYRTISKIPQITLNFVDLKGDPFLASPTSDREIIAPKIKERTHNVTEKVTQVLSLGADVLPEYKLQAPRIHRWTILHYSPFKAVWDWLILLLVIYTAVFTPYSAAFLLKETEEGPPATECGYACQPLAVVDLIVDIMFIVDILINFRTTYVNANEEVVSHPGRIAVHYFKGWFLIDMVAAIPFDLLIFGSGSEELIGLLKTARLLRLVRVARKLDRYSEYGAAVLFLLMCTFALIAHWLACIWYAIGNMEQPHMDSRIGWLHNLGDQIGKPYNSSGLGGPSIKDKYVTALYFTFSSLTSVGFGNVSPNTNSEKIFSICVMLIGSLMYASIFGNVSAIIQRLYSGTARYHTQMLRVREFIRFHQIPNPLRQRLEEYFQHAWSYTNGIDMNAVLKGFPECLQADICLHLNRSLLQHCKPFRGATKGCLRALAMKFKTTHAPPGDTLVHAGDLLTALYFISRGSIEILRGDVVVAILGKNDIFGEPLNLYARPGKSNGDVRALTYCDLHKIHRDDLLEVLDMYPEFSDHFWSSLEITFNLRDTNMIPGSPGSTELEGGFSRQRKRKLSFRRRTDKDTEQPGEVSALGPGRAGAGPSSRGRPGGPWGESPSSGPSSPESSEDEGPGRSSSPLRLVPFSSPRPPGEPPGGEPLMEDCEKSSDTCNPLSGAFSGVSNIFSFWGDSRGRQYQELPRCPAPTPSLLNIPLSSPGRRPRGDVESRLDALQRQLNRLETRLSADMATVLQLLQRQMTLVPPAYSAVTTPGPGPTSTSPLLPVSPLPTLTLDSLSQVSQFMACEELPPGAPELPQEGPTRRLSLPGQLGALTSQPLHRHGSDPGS

[3] = Ratio of drug level in Sprague-Dawley rat brain to plasma at 3 mg/kg, iv administered as 10 mins infusion by LC-MS/MS analysis; format: ADME, organism-based; settings: brain and plasma, read-out: BPR
[4] = Protein binding in human plasma; format: ADME, cell-free; settings: read-out: PPB
[5] = Protein binding in rat plasma; format: ADME, cell-free; settings: read-out: PPB
[6] = Solubility of the compound in ethanol/propylene glycol/PEG-400; format: physicochemical
[7] = biological target: T1, Potassium voltage-gated channel subfamily A member 5; assay: Inhibition of recombinant human Kv1.5 expressed in mouse L929 cells by patch clamp assay; format: cell-based
Summary of the method: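 Whole-cell patch clamp of IKur current in mouse L-929 cells transfected with human KV1.5 and stably expressing the channel.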

[8] = Stability in human liver microsomes assessed as compound remaining in presence of NADPH after 10 mins; format: ADME, microsome; settings: read-out: Stability
[9] = biological target: T2, Voltage-gated inwardly rectifying potassium channel KCNH2; assay: Inhibition of human ERG expressed in HEK293 cells by flux assay
Plasma = assay: Drug uptake in monkey famotidine model plasma; format: ADME, cell-free, Macaca mulatta; settings: rhesus monkey
[10] = Prodrug conversion in monkey famotidine model assessed as 5-[5-phenyl-4-(pyridin-2-ylmethylamino)-quinazolin-2-yl]pyridine-3-sulfonamide formation in intestinal brush border; format: ADME, Macaca mulatta; settings: rhesus monkey, in vivo
[11] = Solubility of the compound in pH 1 to 8 solution using crystalline form; format: physicochemical
hERG (KCNH2) [12] = biological target: T3, hERG (KCNH2) (Homo sapiens, UniProt Q12809); assay: Inhibition of human ERG expressed in HEK293 cells at 1 uM by patch clamp method relative to control; format: cell-based; settings: HEK293 cells expressing human ERG
T3 sequence (Q12809 whole entry): as the sequence (Q12809 whole entry, the tested form may be a part) above

hERG (KCNH2) [13] = biological target: T3, hERG (KCNH2); assay: Inhibition of human ERG expressed in HEK293 cells at 10 uM by patch clamp method relative to control; format: cell-based; settings: HEK293 cells expressing human ERG

T1 sequence (P22460 whole entry): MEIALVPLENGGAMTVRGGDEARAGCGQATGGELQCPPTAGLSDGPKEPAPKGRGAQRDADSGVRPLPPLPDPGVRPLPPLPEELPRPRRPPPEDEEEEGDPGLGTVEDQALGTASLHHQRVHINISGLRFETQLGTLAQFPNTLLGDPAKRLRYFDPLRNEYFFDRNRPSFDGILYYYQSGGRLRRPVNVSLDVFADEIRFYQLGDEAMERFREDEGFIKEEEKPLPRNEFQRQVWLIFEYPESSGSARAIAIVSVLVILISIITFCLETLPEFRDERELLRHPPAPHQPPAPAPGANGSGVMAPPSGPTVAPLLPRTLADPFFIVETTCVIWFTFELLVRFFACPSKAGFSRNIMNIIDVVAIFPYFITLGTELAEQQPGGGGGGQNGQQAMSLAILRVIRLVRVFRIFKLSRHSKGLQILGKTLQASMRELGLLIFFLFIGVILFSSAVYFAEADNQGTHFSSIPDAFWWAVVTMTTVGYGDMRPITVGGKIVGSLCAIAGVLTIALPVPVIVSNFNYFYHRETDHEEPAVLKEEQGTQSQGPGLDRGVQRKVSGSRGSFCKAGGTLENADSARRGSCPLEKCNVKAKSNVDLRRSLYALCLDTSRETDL

| inhibition [1] | Kp at 10 min [3] | fraction unbound [4] | fraction unbound [5] | SMILES | also measured |
| --- | --- | --- | --- | --- | --- |
| 48% | – | – | – | NS(=O)(=O)c1ccncc1-c1nc(NCc2ccccn2)c2c(-c3ccccc3)cccc2n1 | – |
| – | 1 | – | – | O=c1ccc(-c2nc(NCc3ccccn3)c3c(-c4ccccc4)cccc3n2)c[nH]1 | IC50 [2]: 500 nM |
| 79% | 1 | < 0.005 | < 0.005 | NC(=O)Nc1ccc(-c2nc(NCc3ccccn3)c3c(-c4ccccc4)cccc3n2)cn1 | – |
| 87% | – | – | – | NS(=O)(=O)c1cccc(-c2nc(NCc3ccccn3)c3c(-c4ccccc4)cccc3n2)n1 | – |
| 91% | 0.04 | < 0.005 | < 0.005 | NC(=O)Nc1cncc(-c2nc(NCc3ccccn3)c3c(-c4ccccc4)cccc3n2)c1 | solubility [6]: Insoluble |
| – | 3 | < 0.01 | < 0.01 | NC(=O)c1ccc(-c2nc(NCc3ccccn3)c3c(-c4ccccc4)cccc3n2)cn1 | IC50 [2]: 4600 nM; IC50 [7]: 100 nM |
| 64% | 3 | – | – | N#Cc1ncc(-c2nc(NCc3ccccn3)c3c(-c4ccccc4)cccc3n2)cn1 | – |
| 2% | 0.3 | < 0.005 | < 0.005 | O=C(NCC(F)(F)F)c1ccc(-c2cccc3nc(-c4cncnc4)nc(NCc4ccccn4)c23)cc1 | IC50 [2]: 4900 nM |
| 73% | 0.6 | – | – | NS(=O)(=O)c1ccc(CCNc2nc(Cl)nc3cccc(-c4ccccc4)c23)cc1 | remaining at 10 min [8]: 68% |
| 80% | 2 | < 0.005 | < 0.005 | CC(=O)Nc1ccc(-c2nc(NCc3ccccn3)c3c(-c4ccccc4)cccc3n2)cn1 | – |
| 99% | 0.04 | < 0.005 | < 0.005 | NS(=O)(=O)Nc1cncc(-c2nc(NCc3ccccn3)c3c(-c4ccccc4)cccc3n2)c1 | solubility [6]: Insoluble; IC50 [2]: 800 nM |
| – | 2.8 | – | – | c1ccc(-c2cccc3nc(-c4cncnc4)nc(NCc4ccccn4)c23)cc1 | – |
| – | 0.2 | < 0.01 | < 0.01 | NC(=O)c1ccc(-c2cccc3nc(-c4cncnc4)nc(NCc4ccccn4)c23)cc1 | IC50 [2]: 1300 nM |
| – | – | – | – | CN(C)c1ccc(-c2cccc3nc(-c4cncnc4)nc(NCc4ccccn4)c23)cc1 | remaining at 10 min [8]: < 3%; IC50 [7]: 330 nM; IC50 [9]: > 80000 nM |
| 50% | 0.3 | – | – | c1ccc(CNc2nc(-c3cncnc3)nc3cccc(-c4cccc(N5CCOCC5)c4)c23)nc1 | – |
| 92% | 0.4 | < 0.005 | < 0.005 | NS(=O)(=O)c1ccc(-c2nc(NCc3ccccn3)c3c(-c4ccccc4)cccc3n2)cn1 | – |
| – | 2.4 | < 0.005 | < 0.005 | O=S(=O)(c1cccc(Nc2nc(-c3cncnc3)nc3cccc(-c4ccccc4)c23)c1)N1CCOCC1 | IC50 [7]: 80 nM |
| – | – | – | – | O=P(O)(O)NS(=O)(=O)c1cncc(-c2nc(NCc3ccccn3)c3c(-c4ccccc4)cccc3n2)c1 | Drug uptake (Plasma): Not Active; Drug metabolism [10]: Metabolite_Detected; solubility [11]: Soluble |
| 89% | 0.3 | < 0.005 | < 0.005 | NC(=O)c1cncc(-c2nc(NCc3ccccn3)c3c(-c4ccccc4)cccc3n2)c1 | inhibition at 1 µM (hERG (KCNH2) [12]): 26% |
| – | 3 | – | – | O=S(=O)(c1cccc(Nc2nc(Cl)nc3cccc(-c4ccccc4)c23)c1)N1CCOCC1 | IC50 [7]: 210 nM |
| 15% | – | – | – | NS(=O)(=O)c1ccc(CCNc2nc(-c3cncnc3)nc3cccc(-c4ccccc4)c23)cc1 | IC50 [9]: 5600 nM |
| 87% | 0.07 | < 0.005 | < 0.005 | CS(=O)(=O)Nc1cncc(-c2nc(NCc3ccccn3)c3c(-c4ccccc4)cccc3n2)c1 | inhibition at 10 µM (hERG (KCNH2) [13]): 94% |
| – | 0.08 | < 0.005 | < 0.005 | CC(=O)Nc1cncc(-c2nc(NCc3ccccn3)c3c(-c4ccccc4)cccc3n2)c1 | IC50 [2]: 2000 nM; IC50 [7]: 100 nM |
| 95% | 3 | < 0.005 | < 0.005 | Nc1ncc(-c2nc(NCc3ccccn3)c3c(-c4ccccc4)cccc3n2)cn1 | IC50 [2]: 80000 nM |
| – | 2.5 | – | – | COc1ncc(-c2nc(NCc3ccccn3)c3c(-c4ccccc4)cccc3n2)cn1 | – |
